Reference: ChEMBL document CHEMBL1158063, “Awajanomycin, a Cytotoxic gamma-lactone-delta-lactam metabolite from marine-derived Acremonium sp. AWA16-1” (J Nat Prod, 2006)
Converted amounts (≈) assume the structure as drawn. The source made the active and inactive calls. The calls are words filed in the database; no cut-off is given here.

Key:
Alphaproteobacteria = test: Antimicrobial activity against Alphaproteobacteria MBIC3368 at 50 ug/disk after 48 hrs by paper disk method; type: functional, organism-based
Outline: (§1)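 Paper disk method on marine broth agar seeded with the marine strain. Each 6 mm disk was loaded with 50 µg sample, air-dried, and laid on the plate. Inhibition zone read after 48 h at 30 °C.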

Staphylococcus aureus = test: Antimicrobial activity against Staphylococcus aureus IFO 12732 at 50 ug/disk after 48 hrs by paper disk method; type: functional, organism-based
Outline: (§2)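 Paper disk diffusion on nutrient broth agar plates seeded with the test strain. Sample loaded at 50 µg per 6 mm disk, air-dried, and placed on the agar surface. Growth-inhibition zone measured after 48 h incubation at 30 °C.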

Bacillus subtilis = test: Antimicrobial activity against Bacillus subtilis IFO 3134 at 50 ug/disk after 48 hrs by paper disk method; type: functional, organism-based; outline: as §2
Escherichia coli = test: Antimicrobial activity against Escherichia coli IFO 3301 at 50 ug/disk after 48 hrs by paper disk method; type: functional, organism-based; outline: as §2
Candida albicans = test: Antimicrobial activity against sCandida albicans IFO 1060 at 50 ug/disk after 48 hrs by paper disk method; type: functional, organism-based; outline: as §2
Salinivibrio costicola = test: Antimicrobial activity against sSalinivibrio costicola ATCC 33508 at 50 ug/disk after 48 hrs by paper disk method; type: functional, organism-based; outline: as §1
A549 [1] = test: Cytotoxicity against human A549 cells after 72 hrs by alamar blue assay; type: functional, cell-based; conditions: A549, 72 h
Outline: (§3)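 A549 lung adenocarcinoma cells in DMEM with 10% FBS were seeded at 8 × 10^3 cells/well and preincubated 14 h at 37 °C under 5% CO2. Serially diluted samples were then added for 72 h. Alamar Blue was added for a further 4 h, and viability was read as absorbance at 590 nm.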

[2] = test system: Leeuwenhoekiella marinoflava; test: Antimicrobial activity against Cytophaga marinoflava IFO 14170 at 50 ug/disk after 48 hrs by paper disk method; type: functional, organism-based; outline: as §1
A549 [3] = test: Cytotoxicity against human A549 cells after 72 hrs up to 125 ug/mL by alamar blue assay; type: functional, cell-based; outline: as §3

SMILES | Activity (Alphaproteobacteria) | Activity (Staphylococcus aureus) | Activity (Bacillus subtilis) | Activity (Escherichia coli) | Activity (Candida albicans) | Activity (Salinivibrio costicola) | IC50 (A549 [1]) | Activity [2] | Activity (A549 [3])
CCCCCCCC(O)/C=C/[C@@H]1[C@@H]2OC(=O)[C@@]1(O)C(=O)N[C@@H]2C (some centres undefined) [AWAJANOMYCIN] | inactive | inactive | inactive | inactive | inactive | inactive | 27.5 µg/mL (≈ 84.5 µM) | inactive | –
CCCCCCCC(O)/C=C/[C@@H]1[C@H](O)[C@@H](C)NC(=O)[C@]1(O)C(=O)O (some centres undefined) | inactive | inactive | inactive | inactive | inactive | inactive | – | inactive | inactive
CCCCCCCC(O)/C=C/[C@@H]1[C@H](O)[C@@H](C)NC(=O)[C@]1(O)CO (some centres undefined) | inactive | inactive | inactive | inactive | inactive | inactive | 46.4 µg/mL (≈ 141 µM) | inactive | –
